Experimental findings from ChEMBL document CHEMBL1138132, “Cyclic urea derivatives as potent NK1 selective antagonists. Part II: Effects of fluoro and benzylic methyl substitutions” (Bioorg Med Chem Lett, 2006) are described below.

Series [1] has as its target T1, Substance-P receptor (Homo sapiens, UniProt P25103). Particulars: CHO, 3 uM.
The nature of series [2]: Oral bioavailability in rat. Format: ADME, organism-based. The settings on record: in vivo.
The test system of series [3] is Meriones unguiculatus. In words: Inhibition of Mongolian gerbil foot-tapping at 2 h time point at 1 mg/kg, po. Format: functional. The gist of the method: (§1)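 Female Mongolian gerbils dosed orally at 1 mg/kg in 0.4% methylcellulose in distilled water at set pretreatment times (2, 4 or 6 h) before icv injection of NK1 agonist GR73632 (3 pmol in 5 µl) under anesthesia. After recovery, animals were placed in clear boxes and duration of hind-foot tapping was timed over 5 min; expressed as % inhibition.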

Series [4] concerns Meriones unguiculatus. In words: Inhibition of Mongolian gerbil foot-tapping at 6 hr time point at 1 mg/kg, po. Format: functional. The gist of the method: as §1
In series [5] the test system is Meriones unguiculatus. The experiment in a line: Inhibition of Mongolian gerbil foot-tapping at 4 hr time point at 1 mg/kg, po. Format: functional. In outline:
as §1

Series [6] in a line: Ratio of drug level in brain against plasma in Mongolian gerbil. Format: ADME, organism-based, Meriones unguiculatus.
Series [7] has as its target T1, Substance-P receptor. The experiment in a line: Displacement of [3H]-Sar-Met Substance P from recombinant human NK1 receptor in CHO cells. Type of series: cell-based. The gist of the method: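 Membranes from CHO cells expressing recombinant human NK1 receptor; [3H]-Sar-Met Substance P radioligand at concentrations near its experimentally derived Kd. Ki calculated by Cheng–Prusoff equation; values are the average of two or three independent determinations.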
In general terms: Displacement assays read how much labelled ligand stays bound in the presence of the test substance.

Series [8] can be described thus: Ratio of drug level in brain against plasma in rat. Format: ADME, organism-based.
Series [9] can be described thus: Solubility in pH 7.4 buffer. Type of series: physicochemical.

Molecules are shown by their SMILES. Values after ≈ are worked out from the molar mass of the structure shown.

T1 sequence (P25103 whole entry): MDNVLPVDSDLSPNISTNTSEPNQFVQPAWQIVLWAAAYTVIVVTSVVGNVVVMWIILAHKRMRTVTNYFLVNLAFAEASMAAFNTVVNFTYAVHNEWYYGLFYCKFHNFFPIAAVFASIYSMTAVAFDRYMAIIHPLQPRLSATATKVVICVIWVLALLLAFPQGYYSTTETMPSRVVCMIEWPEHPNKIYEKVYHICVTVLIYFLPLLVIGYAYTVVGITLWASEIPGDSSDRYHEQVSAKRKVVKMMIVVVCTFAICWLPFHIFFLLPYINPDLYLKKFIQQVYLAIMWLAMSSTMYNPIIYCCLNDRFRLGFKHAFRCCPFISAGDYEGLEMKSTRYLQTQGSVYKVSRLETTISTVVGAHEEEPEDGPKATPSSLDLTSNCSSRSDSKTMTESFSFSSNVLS

With `C[C@H](OC[C@]1(c2ccccc2)CNC(=O)N1)c1cc(C(F)(F)F)cc(C(F)(F)F)c1`, the inhibition against Substance-P receptor [1] came out at 22%.
In the case of `O=C1NC[C@@](COCc2cc(C(F)(F)F)cc(C(F)(F)F)c2)(c2ccc(F)cc2)N1`, the bioavailability in series [2] worked out at 93%. In addition, the inhibition in vivo at 1 mg/kg in the series with Meriones unguiculatus [3] was 22%; in the series on Meriones unguiculatus [4], 51%; in the series on Meriones unguiculatus [5] it was 55%. Also, the Kp in series [6] is 16. The Ki at Substance-P receptor [7] turned out to be 2.7 nM.
For the compound `O=C1NC(COCc2cc(C(F)(F)F)cc(C(F)(F)F)c2)(c2ccc(F)cc2)CN1CCN1CCCC1` (stereo not drawn), the inhibition in vivo at 1 mg/kg in the series on Meriones unguiculatus [3] is 2%; in the series with Meriones unguiculatus [4], 0%; with Meriones unguiculatus [5], 0%.
Take `O=C1NC[C@@](COCc2cc(C(F)(F)F)cc(C(F)(F)F)c2)(c2ccccc2)N1`: the results for the inhibition in vivo at 1 mg/kg in the series on Meriones unguiculatus [3] and in the series with Meriones unguiculatus [5] were 54% and 12%, respectively. The Kp in series [8] worked out at 4; in series [6], 18. In addition, at Substance-P receptor [7], the Ki worked out at 6 nM.
With `O=C1NC(COCc2cc(C(F)(F)F)cc(C(F)(F)F)c2)(c2ccc(F)cc2)CN1C1CCNCC1` (stereo not drawn), the inhibition in vivo at 1 mg/kg with Meriones unguiculatus [3] and in the series with Meriones unguiculatus [5] was 0% throughout. Moreover, the Ki at Substance-P receptor [7] came out at 0.9 nM.
With `C[C@@H](OC[C@@]1(c2ccc(F)cc2)CN(CC(N)=O)C(=O)N1)c1cc(C(F)(F)F)cc(C(F)(F)F)c1`, the results for the inhibition in vivo at 1 mg/kg with Meriones unguiculatus [3] and in the series on Meriones unguiculatus [5] were 14% and 20%, respectively. The Ki on Substance-P receptor [7] was 0.4 nM.
As for `CC(C)N1C[C@@](CO[C@H](C)c2cc(C(F)(F)F)cc(C(F)(F)F)c2)(c2ccccc2)NC1=O`, the Ki on Substance-P receptor [7] was 3.1 nM.
Consider `CN1CCC(N2CC(COCc3cc(C(F)(F)F)cc(C(F)(F)F)c3)(c3ccc(F)cc3)NC2=O)CC1` (stereo not drawn), for which the inhibition in vivo at 1 mg/kg in the series with Meriones unguiculatus [3] turned out to be 3%; in the series with Meriones unguiculatus [5] it was 0%. Besides, the Ki at Substance-P receptor [7] was 0.4 nM.
With `C[C@@H](OC[C@@]1(c2ccccc2)CN(C)C(=O)N1)c1cc(C(F)(F)F)cc(C(F)(F)F)c1`, the figures for the inhibition in vivo at 1 mg/kg with Meriones unguiculatus [3], with Meriones unguiculatus [4] and in the series with Meriones unguiculatus [5] were 86%, 31% and 62%, respectively. For the same compound, the inhibition constant (Ki) on Substance-P receptor [7] worked out at 0.5 nM.
Regarding `O=C1NCC(COCc2cc(C(F)(F)F)cc(C(F)(F)F)c2)(c2ccc(F)cc2)N1` (stereo not drawn), the Ki on Substance-P receptor [7] was found to be 4.5 nM.
For the compound `O=C1NC(COCc2cc(C(F)(F)F)cc(C(F)(F)F)c2)(c2ccc(F)cc2)CN1C1CCOCC1` (stereo not drawn), the inhibition in vivo at 1 mg/kg is 22% in the series with Meriones unguiculatus [3] and 0% with Meriones unguiculatus [5]. Besides, the Ki at Substance-P receptor [7] came to 6.3 nM.
As for `C[C@@H](OC[C@@]1(c2ccc(F)cc2)CN(C)C(=O)N1)c1cc(C(F)(F)F)cc(C(F)(F)F)c1`, the inhibition in vivo at 1 mg/kg was found to be 65% in the series with Meriones unguiculatus [3], 63% in the series on Meriones unguiculatus [4] and 57% with Meriones unguiculatus [5]. In series [9], the solubility came out at 3 µM (≈ 1.39 µg/mL). Besides, the Ki on Substance-P receptor [7] amounted to 3.6 nM.
Turning to `C[C@@H](OC[C@]1(c2ccccc2)CNC(=O)N1)c1cc(C(F)(F)F)cc(C(F)(F)F)c1`, on Substance-P receptor [7], the Ki turned out to be 41 nM.
On the same count and under the same terms, the value for `C[C@H](OC[C@@]1(c2ccccc2)CNC(=O)N1)c1cc(C(F)(F)F)cc(C(F)(F)F)c1` was 93 nM.
As for `C[C@@H](OC[C@@]1(c2ccc(F)cc2)CNC(=O)N1)c1cc(C(F)(F)F)cc(C(F)(F)F)c1`, the inhibition in vivo at 1 mg/kg in the series with Meriones unguiculatus [3] amounted to 40%; in the series with Meriones unguiculatus [4] it was 41%; in the series with Meriones unguiculatus [5], 44%. Besides, the Ki on Substance-P receptor [7] worked out at 1.5 nM.
For the compound `CCN1C[C@@](CO[C@H](C)c2cc(C(F)(F)F)cc(C(F)(F)F)c2)(c2ccccc2)NC1=O`, the results for the inhibition in vivo at 1 mg/kg with Meriones unguiculatus [3] and in the series on Meriones unguiculatus [5] were 45% and 46%, respectively. The Ki at Substance-P receptor [7] was 1.7 nM.
In series [2], `C[C@@H](OC[C@@]1(c2ccccc2)CNC(=O)N1)c1cc(C(F)(F)F)cc(C(F)(F)F)c1` returned a bioavailability of 100%. The inhibition in vivo at 1 mg/kg stood at 35% with Meriones unguiculatus [3], 48% in the series with Meriones unguiculatus [4] and 57% in the series with Meriones unguiculatus [5]. The Kp in series [8] is 4.4; in series [6], 10. Also, the Ki at Substance-P receptor [7] was 0.6 nM.
With `CCN1C[C@@](CO[C@H](C)c2cc(C(F)(F)F)cc(C(F)(F)F)c2)(c2ccc(F)cc2)NC1=O`, the values for the inhibition in vivo at 1 mg/kg in the series with Meriones unguiculatus [3] and with Meriones unguiculatus [5] were 9% and 0%, respectively. The Ki on Substance-P receptor [7] turned out to be 0.8 nM.
On to `O=C1NC[C@](COCc2cc(C(F)(F)F)cc(C(F)(F)F)c2)(c2ccc(F)cc2)N1`, for which the Ki on Substance-P receptor [7] was found to be 89 nM.

The inhibition is the percentage by which the read-out fell short of the control. By bioavailability is commonly meant dose-corrected exposure relative to a reference, in per cent. Higher therefore signals much systemic uptake. Usually inhibition in vivo stands for how much of the control response was suppressed. Read a high inhibition in vivo as a strong effect. As a reminder, the Kp is the ratio of the level in a tissue or fluid to that in plasma or blood. As a reminder, the Ki is the equilibrium dissociation constant of an inhibitor or competing ligand from its target. What is called solubility is how much of the substance goes into solution per volume.
